Laboratory results: ChEMBL document CHEMBL1126681, “Novel acyclonucleotides: synthesis and antiviral activity of alkenylphosphonic acid derivatives of purines and a pyrimidine” (J Med Chem, 1993)
Values after ≈ are worked out from the molar mass of the structure shown. Active and inactive are the calls of the source. The rule behind the calls is not given here.

Assays:
Visna-maedi virus [1] = assay: Compound was evaluated for anti-retrovirus activity against Visna virus (K184) strain in infected sheep choroid plexus cells; Not active; assay type: functional, organism-based
Human alphaherpesvirus 3 [2] = assay: Compound was evaluated for anti-herpesvirus activity against Varicella Zoster virus (Ellen) strain; assay type: functional, organism-based
In short: (§1)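 Plaque-reduction assay in human fibroblast (MRC-5) cells infected with virus. IC50 is the compound concentration that halves the plaque count.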

Cytomegalovirus [3] = assay: Compound was evaluated for anti-herpesvirus activity against Cytomegalovirus (AD169) strain plaques in infected human fibroblast (MRC-5) cells; assay type: functional, organism-based; details: Human betaherpesvirus 5, MRC5; in short: as §1
Human alphaherpesvirus 2 [4] = assay: Compound was evaluated for anti-herpesvirus activity against Herpes simplex virus-2 (MS) strain; assay type: functional, organism-based; in short: as §1
Human alphaherpesvirus 1 [5] = assay: Compound was evaluated for anti-herpesvirus activity against Herpes simplex virus-1 (SC16) strain; assay type: functional, organism-based
MRC5 [6] = assay: Compound was evaluated for the inhibition of cell replication of human fibroblast (MRC-5) cells; assay type: functional; details: read-out: CD50 (the source's name)
In short: (§2)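 Cytotoxicity in uninfected cells, measured as inhibition of DNA synthesis by [3H]thymidine incorporation. CD50 is the concentration giving 50% inhibition of cell replication.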

[7] = system: Human immunodeficiency virus 1; assay: Compound was evaluated for anti-retrovirus activity against HIV-1 (D34) Diagen strain; Not active; assay type: functional, organism-based
[8] = Second dissociation constant was determined; assay type: ADME
[9] = Compound was evaluated for the inhibition of DNA synthesis in uninfected cells; assay type: functional; details: read-out: CD50 (the source's name); in short: as §2
Human alphaherpesvirus 3 [10] = assay: Compound was evaluated for anti-herpesvirus activity against Varicella Zoster virus (Ellen) strain; Not active; assay type: functional, organism-based; in short: as §1
Human alphaherpesvirus 2 [11] = assay: Compound was evaluated for anti-herpesvirus activity against Herpes simplex virus-2 (MS) strain; Not active; assay type: functional, organism-based; in short: as §1
Visna-maedi virus [12] = assay: Compound was evaluated for anti-retrovirus activity against Visna virus (K184) strain in infected sheep choroid plexus cells; assay type: functional
In short: (§3)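 Infected sheep choroid plexus (SCP) cells. MIC is the lowest concentration that completely prevents virus cytopathic effect.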

[13] = Compound was evaluated for the inhibition of cell replication sheep choroid plexus (SCP) cells; assay type: functional; details: Ovis aries; read-out: CD50 (the source's name); in short: as §2
Cytomegalovirus [14] = assay: Compound was evaluated for anti-herpesvirus activity against Cytomegalovirus (AD169) strain plaques in infected human fibroblast (MRC-5) cells; Not active; assay type: functional, organism-based; in short: as §1
Human alphaherpesvirus 1 [15] = assay: Compound was evaluated for anti-herpesvirus activity against Herpes simplex virus-1 (SC16) strain; Not active; assay type: functional, organism-based
Cytomegalovirus [16] = assay: Compound was evaluated for anti-herpesvirus activity against Cytomegalovirus (AD169) strain plaques in infected human fibroblast (MRC-5) cells.; assay type: functional, organism-based; details: Human betaherpesvirus 5, MRC5; in short: as §1
Human alphaherpesvirus 2 [17] = assay: Compound was evaluated for anti-herpesvirus activity against Herpes simplex virus-2 (MS) strain.; assay type: functional, organism-based; in short: as §1
Human alphaherpesvirus 3 [18] = assay: Compound was evaluated for anti-herpesvirus activity against Varicella Zoster virus (Ellen) strain.; assay type: functional, organism-based; in short: as §1
Human alphaherpesvirus 1 [19] = assay: Compound was evaluated for anti-herpesvirus activity against Herpes simplex virus-1 (SC16) strain.; assay type: functional, organism-based
MRC5 [20] = assay: Compound was evaluated for the inhibition of cell replication of human fibroblast (MRC-5) cells.; assay type: functional; details: read-out: CD50 (the source's name); in short: as §2
[21] = Compound was evaluated for the inhibition of cell replication human peripheral blood lymphocytes (PBL's); assay type: functional; details: read-out: CD50 (the source's name); in short: as §2
[22] = system: Human immunodeficiency virus 1; assay: Compound was evaluated for anti-retrovirus activity against HIV-1 (D34) Diagen strain; assay type: functional, organism-based
[23] = Compound was evaluated for the inhibition of cell replication sheep choroid plexus (SCP) cells.; assay type: functional; details: Ovis aries; read-out: CD50 (the source's name); in short: as §2
PBL = assay: Compound was evaluated for the inhibition of cell replication human peripheral blood lymphocytes (PBL's).; assay type: functional; details: read-out: CD50 (the source's name); in short: as §2
Visna-maedi virus [24] = assay: Compound was evaluated for anti-retrovirus activity against Visna virus (K184) strain in infected sheep choroid plexus cells.; assay type: functional; in short: as §3
Cytomegalovirus [25] = assay: Compound was evaluated for anti-herpes virus activity against Cytomegalovirus (AD169) strain plaques in infected human fibroblast (MRC-5) cells; Not active; assay type: functional, organism-based; in short: as §1

SMILES | MIC (Visna-maedi virus [1]) | IC50 (Human alphaherpesvirus 3 [2]) [µM] | IC50 (Human alphaherpesvirus 2 [4]) [µM] | CC50 (MRC5 [6]) [µM] | MIC (Visna-maedi virus [12]) [µM] | CC50 [13] [µM] | IC50 (Human alphaherpesvirus 1 [15]) | also measured
Nc1ncnc2c1ncn2CC/C=C\P(=O)(O)O | inactive | – | – | – | – | – | – | –
Nc1nc(O)c2ncn(CC(/C=C/P(=O)(O)O)CO)c2n1 (stereo not drawn) | – | 17 | 66 | 20 | – | – | – | IC50 (Cytomegalovirus [3]): < 9 µM; IC50 (Human alphaherpesvirus 1 [5]): 60 µM; IC50 [7]: Not Active
C=C(/C=C/P(=O)(O)O)Cn1cnc2c(O)nc(N)nc21 | inactive | – | – | – | – | – | – | –
Nc1nc2c(ncn2CCOCP(=O)(O)O)c(=O)[nH]1 [GS-438] | – | – | – | – | – | – | – | pKa [8]: 6.5; CC50 [9]: 8.6 µM
Nc1nc(O)c2ncn(OC(/C=C/P(=O)(O)O)CO)c2n1 (stereo not drawn) | inactive | – | – | – | – | – | – | pKa ([8]; read-out: pKa E2): 6.6
Nc1ncnc2c1ncn2CC/C=C/P(=O)(O)O | – | – | – | 260 | 20 (≈ 5.38 µg/mL) | 137 | Not Active | IC50 (Human alphaherpesvirus 3 [10]): Not Active; IC50 (Human alphaherpesvirus 2 [11]): Not Active; IC50 (Cytomegalovirus [14]): Not Active; IC50 [7]: Not Active
Nc1nc(O)c2ncn(OCC/C=C\P(=O)(O)O)c2n1 | – | – | – | 26 | 0.1 (≈ 0.0301 µg/mL) | 11.7 | Not Active | IC50 (Human alphaherpesvirus 3 [10]): Not Active; IC50 (Cytomegalovirus [16]): 178 µM; IC50 (Human alphaherpesvirus 2 [11]): Not Active; IC50 [7]: Not Active
Nc1ncnc2c1ncn2CC(/C=C/P(=O)(O)O)CO (stereo not drawn) | – | 16 | 91 | 189 | – | – | – | IC50 (Cytomegalovirus [3]): 35 µM; IC50 (Human alphaherpesvirus 1 [5]): 137 µM; IC50 [7]: Not Active
Nc1ccn(OC(/C=C/P(=O)(O)O)CO)c(=O)n1 (stereo not drawn) | inactive | – | – | – | – | – | – | –
Nc1nc2c(ncn2CC/C=C\P(=O)(O)O)c(=O)[nH]1 | inactive | – | – | – | – | – | – | –
Nc1nc2c(ncn2COCCO)c(=O)[nH]1 [ACYCLOVIR] | – | – | – | – | – | – | – | IC50 (Human alphaherpesvirus 2 [17]): 4.3 µM; IC50 (Human alphaherpesvirus 3 [18]): 21 µM; IC50 (Cytomegalovirus [16]): 93 µM; IC50 (Human alphaherpesvirus 1 [19]): 3.9 µM; CC50 (MRC5 [20]): 355 µM
Nc1ncnc2c1ncn2OCC/C=C/P(=O)(O)O | – | – | – | 330 | 82 (≈ 23.4 µg/mL) | – | Not Active | IC50 (Human alphaherpesvirus 3 [10]): Not Active; CC50 [21]: 130 µM; IC50 (Human alphaherpesvirus 2 [11]): Not Active; IC50 [22]: 10.2 µM; IC50 (Cytomegalovirus [14]): Not Active
Nc1nc(O)c2ncn(OCC/C=C/P(=O)(O)O)c2n1 | – | < 10 | < 10 | 0.1 | < 0.01 | 0.13 | – | CC50 [21]: 0.23 µM; IC50 (Cytomegalovirus [3]): 0.53 µM; IC50 [22]: 0.1 µM; IC50 (Human alphaherpesvirus 1 [5]): < 10 µM
Nc1nc(O)c2ncn(CC/C=C/P(=O)(O)O)c2n1 | – | 190 | 90 | 4.5 | 0.35 (≈ 0.0998 µg/mL) | 1.3 | Not Active | IC50 (Cytomegalovirus [3]): 52 µM; IC50 [7]: Not Active
Cc1cn([C@H]2C[C@H](N=[N+]=[N-])[C@@H](CO)O2)c(=O)[nH]c1=O [ZIDOVUDINE] | – | – | – | – | – | – | – | CC50 (MRC5 [20]): 72 µM; CC50 [23]: > 370 µM; CC50 (PBL): 13 µM; MIC (Visna-maedi virus [24]): 5.6 µM (≈ 1.5 µg/mL)
Nc1nc(O)c2ncn(OCC(/C=C/P(=O)(O)O)CO)c2n1 (stereo not drawn) | – | 15 | 177 | 19 | – | – | – | IC50 (Cytomegalovirus [3]): 44 µM; IC50 [22]: 8.9 µM; IC50 (Human alphaherpesvirus 1 [5]): 295 µM
Nc1nc(N)c2ncn(CC/C=C/P(=O)(O)O)c2n1 | – | – | – | 222 | 2.1 (≈ 0.597 µg/mL) | 95 | Not Active | IC50 (Cytomegalovirus [25]): Not Active; IC50 (Human alphaherpesvirus 3 [10]): Not Active; IC50 (Human alphaherpesvirus 2 [11]): Not Active; IC50 [22]: 9.8 µM
Nc1ncnc2c1ncn2OC(/C=C/P(=O)(O)O)CO (stereo not drawn) | inactive | – | – | – | – | – | – | –
Nc1ncnc2c1ncn2OCCOCP(=O)(O)O | – | 280 | 270 | 173 | 8 (≈ 2.31 µg/mL) | 173 | Not Active | IC50 [22]: 0.24 µM; IC50 (Cytomegalovirus [14]): Not Active
